Test [1] addresses T1, Sphingosine kinase 1 (Homo sapiens, UniProt Q9NYA1). As to the kind of experiment: Competitive inhibition of SK1 (unknown origin) in presence of ATP.
In test [2] the target is T1, Sphingosine kinase 1. As to the kind of experiment: Uncompetitive inhibition of SK1 (unknown origin) in presence of ATP.
Test [3] concerns the target T1, Sphingosine kinase 1. As to the kind of experiment: Uncompetitive inhibition of recombinant SK1 (unknown origin) expressed in HEK293 cells after 15 to 20 mins by Cornish-Bowden plot analysis in presence of sphingosine. In kind it is cell-based.
The target of test [4] is T1, Sphingosine kinase 1. The test is described as follows: Inhibition of recombinant GFP-tagged SK1 (unknown origin) expressed in HEK293 cells using sphingosine as substrate at 50 uM after 30 mins by Cerenkov counting analysis relative to control.
For test [5], the target named is T1, Sphingosine kinase 1. As to the kind of experiment: Inhibition of recombinant GFP-tagged SK1 (unknown origin) expressed in HEK293 cells using sphingosine as substrate at 50 uM after 30 mins by Cerenkov counting analysis relative to control. Type of test: cell-based. Summed up: (§1)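 Lysate of HEK 293 cells stably overexpressing GFP-SK1 (30 μg protein) was incubated for 30 min at 30 °C with 3 μM sphingosine (Km) in Triton X-100 and 250 μM [γ-32P]ATP in 10 mM MgCl2, at pH 7.4 Tris buffer with phosphatase and protease inhibitors. Compounds were in DMSO; the control was 5% DMSO. [32P]-S1P was extracted into 1-butanol/KCl and measured by Cerenkov counting. Activity is % of the sphingosine-alone control, n = 3, mean ± S.E.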

Test [6] concerns the target T1, Sphingosine kinase 1. As to the kind of experiment: Activity at recombinant GFP-tagged SK1 (unknown origin) expressed in HEK293 cells at 50 uM after 30 mins by Cerenkov counting analysis. Type of test: cell-based.
Test [7] deals with T1, Sphingosine kinase 1. The test is described as follows: Activation of recombinant GFP-tagged SK1 (unknown origin) expressed in HEK293 cells using sphingosine as substrate after 30 mins by Cerenkov counting analysis. In kind it is cell-based. In outline:
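Enzyme source: lysates (30 μg) of HEK 293 cells stably overexpressing GFP-SK1, cultured in DMEM/10% FCS with geneticin. Reaction run 30 min at 30 °C with 3 μM sphingosine in Triton X-100 (0.063% final) and 250 μM [γ-32P]ATP in 10 mM MgCl2, pH 7.4 Tris buffer. Compound added in DMSO; control is 5% DMSO, set as 100% activity. [32P]-S1P is extracted into butanol and read by Cerenkov counting. EC50 from concentration-response, n = 3.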

The target in test [8] is T1, Sphingosine kinase 1. As to the kind of experiment: Activation of recombinant GFP-tagged SK1 (unknown origin) expressed in HEK293 cells using sphingosine as substrate at 50 uM after 30 mins by Cerenkov counting analysis relative to control. Type of test: cell-based. In outline: as §1
The target of test [9] is T1, Sphingosine kinase 1. The test is described as follows: Activation of recombinant GFP-tagged SK1 (unknown origin) expressed in HEK293 cells using sphingosine as substrate above 50 uM after 30 mins by Cerenkov counting analysis. Type of test: cell-based. Summed up: as §1

pEC50: −log10 of the molar value. Activity calls are given as the source filed them. The calls are words filed in the database; no cut-off is given here.

The term inhibition denotes the share of the control response that was lost under treatment. A word on the pEC50: it is the EC50 on a negative log10 scale, so that one unit is a factor of ten.

T1 sequence (Q9NYA1 whole entry): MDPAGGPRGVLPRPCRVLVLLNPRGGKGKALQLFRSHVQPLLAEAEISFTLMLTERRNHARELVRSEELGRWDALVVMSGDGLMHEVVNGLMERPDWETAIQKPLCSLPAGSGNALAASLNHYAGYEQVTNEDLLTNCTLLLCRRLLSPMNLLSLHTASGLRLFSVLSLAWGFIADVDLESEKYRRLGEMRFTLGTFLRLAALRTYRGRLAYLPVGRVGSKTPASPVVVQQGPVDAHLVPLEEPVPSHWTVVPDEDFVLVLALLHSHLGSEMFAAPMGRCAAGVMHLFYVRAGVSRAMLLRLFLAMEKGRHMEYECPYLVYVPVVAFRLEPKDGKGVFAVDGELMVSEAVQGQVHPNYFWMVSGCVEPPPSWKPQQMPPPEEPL

With `CCCCCCCCc1ccc(CC[C@](N)(/C=C/P(=O)(O)O)CO)cc1`, the Kic at Sphingosine kinase 1 [1] was determined as 10 µM. In addition, the Kiuc amounted to 65 µM on Sphingosine kinase 1 [2] and 14.5 µM at Sphingosine kinase 1 [3]. Moreover, on Sphingosine kinase 1 [4], the inhibition worked out at 62.7%.
For the compound `CCCCCCCCc1ccc(CC[C@](N)(/C=C/P(=O)(O)O)CF)cc1`, the inhibition on Sphingosine kinase 1 [5] is 20%. Also, the result on Sphingosine kinase 1 [6] was inactive.
`CCCCCCCCc1ccc(CC[C@](N)(/C=C/C(=O)O)CO)cc1`: the inhibition entry on Sphingosine kinase 1 [5] was “inactive”. For the same compound, on Sphingosine kinase 1 [6], the result was inactive.
As for `CCCCCCCCc1ccc(CC[C@](/C=C/P(=O)(O)O)(CF)N=[N+]=[N-])cc1`, the pEC50 at Sphingosine kinase 1 [7] is 5.24. Further, at Sphingosine kinase 1 [8], the Activity worked out at 30%. Besides, the outcome on Sphingosine kinase 1 [6] was inactive.
As to `CCCCCCCCc1ccc(CC[C@]2(N)CCC(=O)OC2)cc1`, at Sphingosine kinase 1 [5], the inhibition was determined as 35%. Besides, the result on Sphingosine kinase 1 [6] was inactive.
With `CCCCCCCCc1ccc(CC[C@](/C=C/P(=O)(O)O)(CO)N=[N+]=[N-])cc1`, the outcome at Sphingosine kinase 1 [9] and at Sphingosine kinase 1 [6] was inactive. The pEC50 on Sphingosine kinase 1 [7] is 5.08. The Activity at Sphingosine kinase 1 [8] was 30%.
